The results in this text go back to ChEMBL document CHEMBL1124756, “The discovery of potent nonpeptide angiotensin II receptor antagonists: a new class of potent antihypertensives” (J Med Chem, 1990).

Data set [1] is described as follows: Dissociation constant (pKa). Type of data set: physicochemical.
Data set [2] concerns the target T1, Angiotensin II receptor (Rattus norvegicus, UniProt P29089+P25095+P35351).
T1 sequence (P29089 whole entry): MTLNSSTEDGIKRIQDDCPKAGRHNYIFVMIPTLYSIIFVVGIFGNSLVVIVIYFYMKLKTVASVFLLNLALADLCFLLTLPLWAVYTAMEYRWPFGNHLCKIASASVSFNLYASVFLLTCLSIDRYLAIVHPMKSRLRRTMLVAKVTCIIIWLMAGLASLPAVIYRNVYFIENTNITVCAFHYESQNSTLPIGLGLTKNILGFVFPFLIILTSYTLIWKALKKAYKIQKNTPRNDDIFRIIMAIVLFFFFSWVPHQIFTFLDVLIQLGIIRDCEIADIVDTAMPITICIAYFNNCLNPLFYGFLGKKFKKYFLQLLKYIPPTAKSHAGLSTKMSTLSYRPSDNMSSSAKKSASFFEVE
T1 sequence (P25095 whole entry): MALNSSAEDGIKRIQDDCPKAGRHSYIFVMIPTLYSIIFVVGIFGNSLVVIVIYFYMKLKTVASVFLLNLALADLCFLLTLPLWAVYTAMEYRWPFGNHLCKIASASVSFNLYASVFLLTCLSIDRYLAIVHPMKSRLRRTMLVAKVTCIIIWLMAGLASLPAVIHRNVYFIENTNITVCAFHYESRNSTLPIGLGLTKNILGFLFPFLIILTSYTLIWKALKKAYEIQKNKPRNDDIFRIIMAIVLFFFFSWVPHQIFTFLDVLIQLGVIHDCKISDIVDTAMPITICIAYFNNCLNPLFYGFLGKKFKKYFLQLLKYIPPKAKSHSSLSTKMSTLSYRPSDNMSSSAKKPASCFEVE
T1 sequence (P35351 whole entry): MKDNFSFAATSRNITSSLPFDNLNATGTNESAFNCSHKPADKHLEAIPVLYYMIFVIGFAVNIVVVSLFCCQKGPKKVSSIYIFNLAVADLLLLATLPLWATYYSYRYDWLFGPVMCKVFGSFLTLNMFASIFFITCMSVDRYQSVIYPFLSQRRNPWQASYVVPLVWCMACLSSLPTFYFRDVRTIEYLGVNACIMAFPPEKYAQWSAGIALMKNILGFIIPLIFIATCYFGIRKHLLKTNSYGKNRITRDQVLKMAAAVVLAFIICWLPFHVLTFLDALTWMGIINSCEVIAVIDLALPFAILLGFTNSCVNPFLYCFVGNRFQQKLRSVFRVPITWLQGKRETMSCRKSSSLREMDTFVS
Briefly: Inhibitory concentration that gave 50 percent displacement of specific binding of [3H]AII (2 nM) to Angiotensin II receptor. The format is protein assay. Summed up: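 Rat adrenal cortical microsomes from male Sprague–Dawley rats, resuspended in 50 mM Tris pH 7.2, 5 mM MgCl2, 0.25% BSA. Membranes (0.02–0.03 mg protein) incubated with [3H]AII 2 nM plus varying inhibitor concentrations, 60 min at 25 °C with shaking. Glass-fiber filtration, scintillation counting, duplicates. Nonspecific binding defined with 1 μM unlabeled AII. IC50 taken from linear portion of displacement curve.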

Regarding `CCCCc1nc(Cl)c(CC(=O)OC)n1Cc1ccc(NC(=O)c2cc(I)ccc2NS(=O)(=O)C(F)(F)F)cc1`, in data set [1], the pKa – broadly, the pH at which an ionisable group is half protonated – is 4.5. In addition, the IC50 (in general, the midpoint of a concentration-inhibition curve) in data set [2] came out at 3.4 µM.
`CCCCc1nc(Cl)c(CO)n1Cc1ccc(/C=N/O)cc1` registered an IC50 in data set [2] above 100 µM.
Compound `CCCCc1nc(Cl)c(CC(=O)O)n1Cc1cccc(C(=O)O)c1` displayed an IC50 in data set [2] of 100 µM.
As for `CCCCc1nc(Cl)c(CC(=O)OC)n1Cc1ccccc1NC(=O)c1ccccc1C(=O)O`, in data set [2], the IC50 worked out at 100 µM.
In data set [2], `CCCCc1nc(Cl)c(CO)n1Cc1ccc(C=O)cc1` registered an IC50 of 28 µM.
Same read-out and setting: in the case of `CCCCc1nc(Cl)c(CC(=O)OC)n1Cc1ccc([N+](=O)[O-])cc1` it was 100 µM; in that of `CCCCc1nc(Cl)c(CC(=O)OC)n1Cc1ccc(NC(=O)c2cccc([N+](=O)[O-])c2C(=O)O)cc1`, 0.4 µM.
Compound `CCCCc1nc(Cl)c(COC)n1Cc1ccc(C(=O)N[C@H](Cc2ccccc2)C(=O)O)cc1` came in with a half-maximal inhibitory concentration (IC50) in data set [2] of 6.1 µM.
On to `CCCCc1nc(Cl)c(COC)n1Cc1ccc(C(=O)Nc2ccccc2C(=O)O)cc1`, for which, in data set [2], the 50% inhibitory concentration (IC50) turned out to be 8 µM.
With `CCCCc1nc(Cl)c(CC(=O)OC)n1Cc1ccc(NC(=O)c2cc(Br)ccc2NS(=O)(=O)C(F)(F)F)cc1`, in data set [1], the pKa was 4.5. The compound further returned an IC50 in data set [2] of 40 µM.
Turning to `CCCCc1nc(Cl)c(CC(=O)OC)n1Cc1ccc(NC(=O)/C=C\C(=O)O)cc1`, the IC50 in data set [2] was found to be 11 µM.
Compound `CCCCc1nc(Cl)c(CC(=O)OC)n1Cc1ccc(NCc2ccccc2)cc1` showed an IC50 in data set [2] of 40 µM. This IC50 is about 3.6-fold higher than that of the compound before.
In data set [2], `CCCCc1nc(Cl)c(COC)n1Cc1ccc(C(=O)Nc2cccc(C)c2C(=O)O)cc1` returned an IC50 of 0.5 µM.
For the compound `CCCCc1nc(Cl)c(CC(=O)OC)n1Cc1ccc(NC(=O)c2cc(C)ccc2C(=O)O)cc1`, in data set [2], the IC50 is 0.38 µM.
The same measure, in the same setting: in the case of `CCCCc1nc(Cl)c(CC(=O)OC)n1Cc1ccc(NC(=O)c2cc3ccccc3cc2C(=O)O)cc1` it was 5.8 µM.
In data set [1], `CCCCc1nc(Cl)c(CC(=O)OC)n1Cc1ccc(NC(=O)c2ccccc2NS(=O)(=O)C(F)(F)F)cc1` came in with a pKa of 4.5. Moreover, the IC50 in data set [2] amounted to 0.5 µM.
In turn, `CCCCc1nc(Cl)c(CC(=O)OC)n1Cc1ccc(N(Cc2ccccc2)C(=O)c2ccccc2NS(=O)(=O)C(F)(F)F)cc1` displayed a pKa in data set [1] of 4.5. In addition, the half-inhibitory concentration (IC50) in data set [2] is 2.7 µM.
In data set [2], `CCCCc1nc(CO)c(Cl)n1Cc1ccc(C(=O)O)cc1` gave an IC50 of 100 µM.
Consider `CCCCc1nc(Cl)c(CC(=O)OC)n1Cc1ccc(NC(=O)c2cccc(C)c2NS(=O)(=O)C(F)(F)F)cc1`, for which, in data set [1], the pKa was 4.5. For the same compound, in data set [2], the IC50 came out at 0.19 µM.
`CCCCc1nc(Cl)c(COC)n1Cc1ccc(N(C)C(=O)c2c(Cl)ccc(Cl)c2C(=O)O)cc1` registered an IC50 in data set [2] of 5.7 µM.
Regarding `CCCCc1nc(Cl)c(CC(=O)OC)n1Cc1ccc(NC(=O)c2c(OC)cccc2C(=O)O)cc1`, in data set [2], the IC50 is 0.08 µM.
In data set [1], `CCCCc1nc(Cl)c(CC(=O)OC)n1Cc1ccc(NC(=O)C2CCCCC2NS(=O)(=O)C(F)(F)F)cc1` (stereo in doubt; 51) gave a pKa of 7.6. The IC50 in data set [2] worked out at 4.5 µM.
On to `CCCCc1nc(Cl)c(COC)n1Cc1ccc(NC(=O)CC(C(=O)O)c2ccccc2)cc1` (stereo unspecified), for which, in data set [2], the IC50 was 2.8 µM.
With `CCCCc1nc(Cl)c(CC(=O)OC)n1Cc1ccc(NC(=O)c2ccc([N+](=O)[O-])cc2C(=O)O)cc1`, the IC50 in data set [2] was found to be 6.9 µM.
Compound `CCCCc1nc(Cl)c(CC(=O)OC)n1Cc1ccc(N2C(=O)c3ccccc3C2=O)cc1` displayed an IC50 in data set [2] of 3.1 µM.
Still for that read-out and setting: the result for `CCCCc1nc(Cl)c(CC(=O)OC)n1Cc1ccc(N2C(=O)C(c3ccccc3)=C(c3ccccc3)C2=O)cc1` reads above 10 µM; that for `CCCCc1nc(Cl)c(COC(C)=O)n1Cc1ccc(C(=O)O)cc1`, 5.3 µM; that for `CCCCc1nc(Cl)c(COC)n1Cc1ccc(C(=O)Nc2ccccc2-c2nn[nH]n2)cc1`, 0.57 µM.
`CCCCc1nc(Cl)c(CO)n1Cc1ccc(OC)cc1` came in with an IC50 in data set [2] of 100 µM.
Consider `CCCCc1nc(Cl)c(COC)n1Cc1ccc(C(=O)N[C@@H](Cc2ccccc2)C(=O)O)cc1`, for which the concentration for half-maximal inhibition (IC50) in data set [2] was 22 µM. This IC50 is about 4.5-fold lower than that of the compound before.
Same read-out and setting: the result for `CCCCc1nc(Cl)c(CC(=O)O)n1Cc1ccccc1[N+](=O)[O-]` reads 15 µM.
Turning to `CCCCc1nc(Cl)c(CC(=O)OC)n1Cc1ccc(NC(=O)c2ccc(NS(=O)(=O)C(F)(F)F)cc2)cc1`, the IC50 in data set [2] worked out at 84 µM.
Consider `CCCCCCCc1nccn1Cc1ccc(NC(=O)c2ccccc2C(=O)O)cc1`, for which the IC50 in data set [2] worked out at 1.1 µM.
`CCCCc1nc(CC(=O)OC)c(Cl)n1Cc1ccc(NC(=O)c2ccccc2C(=O)O)cc1` displayed an IC50 in data set [2] of 0.42 µM.
On the same count and under the same terms, in the case of `CCCCc1nc(Cl)c(CC(=O)OC)n1Cc1ccccc1NC(=O)c1ccccc1NS(=O)(=O)C(F)(F)F` it was above 100 µM.
`CCCCc1nc(Cl)c(CC(=O)OC)n1Cc1ccc(NC(=O)c2c(C)cccc2C(=O)O)cc1` yielded an IC50 in data set [2] of 0.032 µM.
Compound `CCCCc1nc(Cl)c(CC(=O)OC)n1Cc1ccc(NC(=O)C(F)(F)F)cc1` registered a pKa in data set [1] of 9.5. Besides, the IC50 in data set [2] came out at 27 µM.
As for `CCCCc1nc(Cl)c(CC(=O)OC)n1Cc1ccc(NS(=O)(=O)C(F)(F)F)cc1`, the pKa in data set [1] was determined as 4.5. In data set [2], this compound had an IC50 of 2.1 µM.
With `CCCCc1nc(Cl)c(CC(=O)OC)n1Cc1ccc(NC(=O)C2CCCCC2NS(=O)(=O)C(F)(F)F)cc1` (stereo in doubt; 50), the pKa in data set [1] was 7.6. The same compound yielded an IC50 in data set [2] of 3.9 µM.
As for `O=C(O)c1ccccc1C(=O)Nc1ccc(Cn2c(CCCc3ccccc3)nc(Cl)c2CO)cc1`, in data set [2], the IC50 was determined as 80 µM. This lies in the double-digit micromolar range.
In data set [2], `CCCCc1nc(Cl)c(COC)n1Cc1ccc(C(=O)N2CCC[C@@H]2C(=O)O)cc1` yielded an IC50 of 120 µM.
In data set [1], `CCCCc1nc(Cl)c(CC(=O)OC)n1Cc1ccc(NC(=O)c2cc(C)ccc2NS(=O)(=O)C(F)(F)F)cc1` had a pKa of 4.5. For the same compound, in data set [2], the IC50 came to 0.81 µM.
For `CCCCc1nc(Cl)c(Cc2nnn[nH]2)n1Cc1ccc(-c2nnn[nH]2)cc1` the same measures were 4 and 1.2 µM.
In data set [2], `CCCCc1nc(Cl)c(CC(=O)O)n1Cc1ccccc1C(=O)O` returned an IC50 of 38 µM. This counts as double-digit micromolar.
Take `CCCCc1nc(Cl)c(CC(=O)O)n1Cc1ccc(CC(=O)O)cc1`: the IC50 in data set [2] was found to be 13 µM.
In data set [2], `CCCCc1nc(Cl)c(Cc2nnn[nH]2)n1Cc1cccc(-c2nnn[nH]2)c1` had a half-inhibitory concentration (IC50) of 3.8 µM.
In data set [2], `CCCCc1nc(Cl)c(CC(=O)OC)n1Cc1ccc(N)cc1` had an IC50 of 100 µM.
Take `CCCCc1nc(Cl)c(CC(=O)OC)n1Cc1ccc(NC(=O)c2ccccc2-c2ccccc2C(=O)O)cc1`: the IC50 in data set [2] was 0.19 µM. This IC50 is about 530-fold lower than that of the compound before.
With `CCCCc1nc(Cl)c(CC(=O)OC)n1Cc1ccc(NC(=O)c2cccc(NS(=O)(=O)C(F)(F)F)c2)cc1`, the IC50 in data set [2] came to 1.3 µM.
As for `CCCCc1nc(CC(=O)O)c(Cl)n1Cc1ccc(C(=O)O)cc1`, the IC50 in data set [2] was 19 µM.
`CCCCc1nc(Cl)c(CC(=O)OC)n1Cc1ccc(NC(=O)c2cc(Cl)ccc2NS(=O)(=O)C(F)(F)F)cc1`: the pKa in data set [1] was determined as 4.5. In data set [2], the IC50 was found to be 5.9 µM.
On to `CCCCc1nc(Cl)c(COC)n1Cc1ccc(NC(=O)C(CC(=O)O)c2ccccc2)cc1` (stereo unspecified), for which, in data set [2], the IC50 amounted to 7.5 µM.
As to `C1CCC(NC2CCCCC2)CC1.CCCCc1nc(Cl)c(CC(=O)OC)n1Cc1ccc(NC(=O)c2c(Cl)ccc(Cl)c2C(=O)O)cc1`, in data set [2], the IC50 was determined as 0.018 µM.
On the same count and under the same terms, the result for `CCCCc1nc(Cl)c(COC)n1Cc1ccc(C(=O)N2CCC[C@H]2C(=O)O)cc1` reads 6.4 µM.
